The list is not random: actives were taken first. Their share in the collection is about 5.9%.
DAT uptake mod: changed hDAT dopamine uptake under cocaine IC80, either direction, primary screen, cocaine antagonist project, cell-based, LLC-PK1 hDAT, [14C]-dopamine uptake, MLSMR. Sodium-dependent dopamine transporter (Homo sapiens), Q01959. LLC-PK1 hDAT cells, [14C]-dopamine uptake with cocaine IC80; actives deviate in either direction. B-score at 10 µM. 110,000 compounds, 1.3% hits. AID 449768, 2010;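 active means Z score or B-score, a plate-position-corrected score, falls beyond the plate's 99.7% confidence bounds, in either direction; inactive means both scores lie inside the 99.7% bounds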
Measles CPE: compounds protecting cells from measles virus cytopathic effect, primary screen, measles RdRp inhibitor project, single point, MLSMR library, absorbance. Measles virus-infected cells, CPE protection. protection (pct of control), % at 4 µM. 140,000 compounds, 1.5% hits; in the data active means protection mostly above about 24%, no sharp cut-off; inactive means mostly below about 26%
Phagocytosis inh: inhibitors of macrophage phagocytosis, primary screen, imaging, J774A.1 cells, IgG beads. J774A.1 macrophage IgG-bead phagocytosis. inhibition, % at 5 µM. 110,000 compounds, 0.07% hits;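 active means inhibition above the mean of the plate negative controls plus 5 SD, cut at about 13% in these data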;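 further: phagocytic index as fraction of beads internalized from green versus red external bead signal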
PTK2B oligo ant: antagonists of Pyk2 self-association, primary screen, Q293 cells, FERM NanoBiT luminescence, HTS; Protein-tyrosine kinase 2-beta (Homo sapiens), Q14289; stronger effect = lower value; z-score (the deposit names both 25 µM and 10 µM); 99,000 compounds, 0.83% hits; AID 1347419, 2020;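 active means Z-score of -3 or lower, scaled per plate to the spread of control and sample wells; inactive means z-score above -3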;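 further: negative z-score means lost luminescence so less FERM oligomerization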
Rev-RRE block: HIV-1 Rev-RRE binding inhibitors, primary screen, biochemical, FRET, protein-RNA interaction. P05866. 97,000 compounds, 0.79% hits. inhibition, % at 8 µM. Rev peptide-RRE RNA binding;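 active means inhibition above the screen-wide mean plus 3 SD, cut at about 35% in these data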
Target sequence (P05866 whole entry, looked up): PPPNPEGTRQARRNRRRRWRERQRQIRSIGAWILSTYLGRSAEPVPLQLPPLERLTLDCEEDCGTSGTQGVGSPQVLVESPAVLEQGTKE
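Assay system: labelled RRE RNA duplex and labelled Rev peptide / Medium: HEPES pH 7.5 salt buffer with EDTA / Reagent: labelled Rev peptide / Schedule: 5 + 15 min at 25 °C / Signal: FRET, excitation 480 nm, emission 540 nm donor and 671 nm acceptor / Benchmarks: DMSO and neomycin B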
Cav3 T inh: Cav3.2 calcium influx blockers – cell-based, Fluo-4 calcium fluorescence, FDSS, MLSMR library, primary screen; Voltage-dependent T-type calcium channel subunit alpha-1H (Homo sapiens), O95180; Cav3.2-expressing cells; stronger effect = lower value; B-score at 10 µM; 100,000 compounds, 4% hits; AID 449739, 2010;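 active means single-dose well whose peak fluorescence ratio is a statistical outlier from its plate by either plate-standardised score or position-corrected B-score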
Of the large screens only hits and unclear results are named; the others gave an inactive call; [ ] = dose if it differs, or a comment.

O=C(CSc1nnc(-c2ccncc2)n1Cc1ccco1)OC1CCCCC1	none
CC(C)(C)OC(=O)N1CCC[C@H]1c1nnc(SCc2ccccc2Cl)o1	none (no result: Cav3 T inh)
COc1ccc(-c2cc(C(=O)Nc3c(C)nn(Cc4ccccc4)c3C)no2)cc1	none
Cc1ccc(C(=O)N/C(=C\c2cccs2)C(=O)NCCc2c[nH]c3ccccc23)cc1	none (no result: DAT uptake mod, Rev-RRE block, Cav3 T inh)
Cc1ccc2cc(C(c3nnnn3C3CCCC3)N3CCN(c4ccccc4)CC3)c(=O)[nH]c2c1 (stereo not given)	Cav3 T inh -6.1
CC1=CC(C)(C)N(S(=O)(=O)c2ccc(C)cc2)c2cc(C)ccc21	DAT uptake mod -2
O=C(c1ccc(F)cc1)N1CCCCC(Sc2nnnn2-c2ccccc2)C1=O (stereo not given)	none (no result: Phagocytosis inh)
CCNC(=O)CCSc1nnc(-c2ccco2)o1	none (no result: DAT uptake mod, PTK2B oligo ant, Rev-RRE block, Cav3 T inh)
O=S(Cc1ccc(Br)cc1)Cc1nnc(SCc2ccc(Br)cc2)n1-c1ccccc1 (stereo not given)	none (no result: DAT uptake mod, PTK2B oligo ant, Rev-RRE block, Cav3 T inh)
Cc1ccccc1-n1nnnc1SCc1csc(-c2ccccc2)n1	Cav3 T inh -4.5
CCCc1cc(C(=O)NNC(=S)NCc2ccccc2)cs1	Cav3 T inh -7.3
Cc1cccc(-n2c(C)cc(/C=N/NC(=O)c3cccc([N+](=O)[O-])c3C)c2C)c1	Cav3 T inh -3.7
CCNS(=O)(=O)c1ccc(NC(=O)c2cccnc2)cc1	none (no result: Rev-RRE block)
COc1nccnc1NS(=O)(=O)c1ccc(NC(=S)NC(=O)c2cccc(F)c2)cc1	none (no result: DAT uptake mod, PTK2B oligo ant, Rev-RRE block, Cav3 T inh)
CCOC(=O)C(C)(C)Sc1nc2c(cnn2-c2ccc(Cl)cc2)c(=O)[nH]1	Phagocytosis inh 163[fluoresces] (no result: PTK2B oligo ant)
CCS(=O)(=O)N1CCC(C(=O)c2ccc(Cl)cc2)CC1	none (no result: Phagocytosis inh)
CCCCC(=O)/C=C/n1c(=S)oc2ccccc21	none (no result: DAT uptake mod, PTK2B oligo ant, Rev-RRE block, Cav3 T inh)
COc1cc(NC(=O)Cc2cccs2)ccc1-n1cnnn1	Measles CPE 29
COc1cccc(-c2nc3n(n2)C(c2ccc4c(c2)OCO4)C(C(N)=O)=C(C)N3)c1 (stereo not given)	Measles CPE 35 (no result: Phagocytosis inh)
COc1ccc(N2CCN(C(c3cc(OC)ccc3OC)c3nnnn3Cc3ccco3)CC2)cc1 (stereo not given)	PTK2B oligo ant -3.18 (no result: Rev-RRE block)
Cc1ccc(CNC(=O)C2CC3Cn4c(nc5cc(Cl)c(Cl)cc54)C3N2C)o1 (stereo not given)	none (no result: Measles CPE, Phagocytosis inh, PTK2B oligo ant, Rev-RRE block)
COc1ccc(N2CCN(c3nc(NCCc4ccc(OC)c(OC)c4)nc(OC)n3)CC2)cc1	PTK2B oligo ant -3.1
CC1CCN(C(=O)c2ccc(CSc3nc4ccncc4n3Cc3ccc(F)cc3)cc2)CC1	DAT uptake mod 3.5 (no result: Phagocytosis inh, PTK2B oligo ant, Rev-RRE block)
O=C(Nc1ccc2c(c1)OCO2)c1ccc2nc[nH]c2c1	DAT uptake mod -1.9
C[C@]12C(=O)N(c3ccc(Cl)cc3)C(=O)N1[C@@H]1c3ccccc3OC[C@@H]1[C@H]2c1ccccc1	none (no result: Measles CPE, Phagocytosis inh, PTK2B oligo ant, Rev-RRE block)
Cc1nonc1OCC(C)(COc1nonc1C)NC(=O)c1ccc(Cl)cc1	Cav3 T inh -4.2 (no result: Phagocytosis inh)
C=CCNc1cccc(Br)c1	none (no result: Measles CPE, Phagocytosis inh, PTK2B oligo ant, Rev-RRE block)
CCOC(=O)c1cc2sccc2n1CC(=O)Nc1ccc2c(c1)OCCO2	PTK2B oligo ant -3.9
COc1cc(/C=N/n2nnnc2Nc2ccccc2)cc(OC)c1OC	none (no result: DAT uptake mod, PTK2B oligo ant, Rev-RRE block, Cav3 T inh)
CCN(CC)c1ccc(C2CC(=O)Nc3cc(OC)c(OC)cc32)cc1 (stereo not given)	DAT uptake mod 2.36
N#Cc1ccc(OCC(=O)Nc2ccccc2NS(=O)(=O)c2cccs2)cc1	none (no result: DAT uptake mod, Rev-RRE block, Cav3 T inh)
COC(=O)[C@@H]1C[C@H]2CC[C@H](O)C[C@H]2N1Cc1ccccc1OS(=O)(=O)c1ccc(C)cc1	none (no result: Measles CPE, Phagocytosis inh, PTK2B oligo ant, Rev-RRE block)
COc1ccc(CCNC(=O)C(=O)NCc2ccc(C(C)C)cc2)cc1OC	Cav3 T inh -7.3
CC(C)Cc1ccc(/C=C/C(=O)NC2CC2)cc1	none (no result: DAT uptake mod, Phagocytosis inh, PTK2B oligo ant, Rev-RRE block, Cav3 T inh)
COc1cc(/C=N/NC(=O)COc2cccc(F)c2)ccc1OS(=O)(=O)c1ccc(C)cc1	none (no result: DAT uptake mod, PTK2B oligo ant, Rev-RRE block, Cav3 T inh)
COc1ccc(OC)c(NS(=O)(=O)c2ccc(Cl)nc2)c1	Measles CPE 32 (no result: DAT uptake mod, PTK2B oligo ant, Rev-RRE block, Cav3 T inh)
CC(C)(C)c1cc(C(C)(C)C)cc(S(=O)(=O)CCc2ccccn2)c1	Cav3 T inh -6.9

Screens deposited in PubChem by several laboratories.
